ChEMBL document CHEMBL1165965, “Synthesis and structure-activity relationships of 1,2,3,4-tetrahydropyrido[2,3-b]pyrazines as potent and selective inhibitors of the anaplastic lymphoma kinase” (Bioorg Med Chem, 2010)

Experiments:
[1] = biological target: Protein kinase C eta type (Homo sapiens) (UniProt P24723); assay: Inhibition of PRKCH at 1 uM
[2] = biological target: Serine/threonine-protein kinase pim-3 (Homo sapiens) (UniProt Q86V86); assay: Inhibition of PIM3 at 1 uM
[3] = biological target: T1, Serine/threonine-protein kinase LATS2 (Homo sapiens) (UniProt Q9NRM7); assay: Inhibition of LATS2 at 1 uM
T1 sequence (whole entry): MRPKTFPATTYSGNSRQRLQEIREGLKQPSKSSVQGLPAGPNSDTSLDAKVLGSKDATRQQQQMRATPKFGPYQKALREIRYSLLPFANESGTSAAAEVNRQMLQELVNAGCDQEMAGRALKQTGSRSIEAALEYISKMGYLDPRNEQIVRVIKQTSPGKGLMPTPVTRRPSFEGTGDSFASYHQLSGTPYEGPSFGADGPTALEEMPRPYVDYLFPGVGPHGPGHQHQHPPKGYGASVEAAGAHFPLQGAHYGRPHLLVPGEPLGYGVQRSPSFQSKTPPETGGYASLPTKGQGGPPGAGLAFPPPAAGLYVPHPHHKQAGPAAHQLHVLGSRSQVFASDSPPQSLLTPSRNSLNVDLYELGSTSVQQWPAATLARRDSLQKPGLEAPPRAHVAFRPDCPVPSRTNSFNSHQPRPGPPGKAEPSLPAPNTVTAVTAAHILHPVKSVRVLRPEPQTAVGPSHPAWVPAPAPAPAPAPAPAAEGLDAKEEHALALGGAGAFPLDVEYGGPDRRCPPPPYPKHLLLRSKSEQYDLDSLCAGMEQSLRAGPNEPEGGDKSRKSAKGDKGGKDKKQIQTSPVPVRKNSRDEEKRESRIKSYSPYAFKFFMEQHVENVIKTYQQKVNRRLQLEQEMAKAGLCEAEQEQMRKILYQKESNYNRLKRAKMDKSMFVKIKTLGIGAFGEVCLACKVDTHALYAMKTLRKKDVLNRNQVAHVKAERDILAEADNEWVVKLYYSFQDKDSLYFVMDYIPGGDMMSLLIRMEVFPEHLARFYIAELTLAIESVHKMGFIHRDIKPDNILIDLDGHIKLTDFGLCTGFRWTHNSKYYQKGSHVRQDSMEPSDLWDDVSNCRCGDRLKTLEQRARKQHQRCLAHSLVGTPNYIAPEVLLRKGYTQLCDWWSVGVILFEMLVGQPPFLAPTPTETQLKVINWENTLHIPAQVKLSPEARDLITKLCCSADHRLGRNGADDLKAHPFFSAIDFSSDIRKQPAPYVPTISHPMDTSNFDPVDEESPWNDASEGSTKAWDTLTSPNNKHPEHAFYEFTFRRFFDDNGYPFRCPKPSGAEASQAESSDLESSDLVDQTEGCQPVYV

[4] = biological target: Myosin light chain kinase, smooth muscle (Homo sapiens) (UniProt Q15746); assay: Inhibition of MYLK at 1 uM
Myosin light chain kinase, smooth muscle (Homo sapiens), sequence (Q15746 whole entry, canonical isoform): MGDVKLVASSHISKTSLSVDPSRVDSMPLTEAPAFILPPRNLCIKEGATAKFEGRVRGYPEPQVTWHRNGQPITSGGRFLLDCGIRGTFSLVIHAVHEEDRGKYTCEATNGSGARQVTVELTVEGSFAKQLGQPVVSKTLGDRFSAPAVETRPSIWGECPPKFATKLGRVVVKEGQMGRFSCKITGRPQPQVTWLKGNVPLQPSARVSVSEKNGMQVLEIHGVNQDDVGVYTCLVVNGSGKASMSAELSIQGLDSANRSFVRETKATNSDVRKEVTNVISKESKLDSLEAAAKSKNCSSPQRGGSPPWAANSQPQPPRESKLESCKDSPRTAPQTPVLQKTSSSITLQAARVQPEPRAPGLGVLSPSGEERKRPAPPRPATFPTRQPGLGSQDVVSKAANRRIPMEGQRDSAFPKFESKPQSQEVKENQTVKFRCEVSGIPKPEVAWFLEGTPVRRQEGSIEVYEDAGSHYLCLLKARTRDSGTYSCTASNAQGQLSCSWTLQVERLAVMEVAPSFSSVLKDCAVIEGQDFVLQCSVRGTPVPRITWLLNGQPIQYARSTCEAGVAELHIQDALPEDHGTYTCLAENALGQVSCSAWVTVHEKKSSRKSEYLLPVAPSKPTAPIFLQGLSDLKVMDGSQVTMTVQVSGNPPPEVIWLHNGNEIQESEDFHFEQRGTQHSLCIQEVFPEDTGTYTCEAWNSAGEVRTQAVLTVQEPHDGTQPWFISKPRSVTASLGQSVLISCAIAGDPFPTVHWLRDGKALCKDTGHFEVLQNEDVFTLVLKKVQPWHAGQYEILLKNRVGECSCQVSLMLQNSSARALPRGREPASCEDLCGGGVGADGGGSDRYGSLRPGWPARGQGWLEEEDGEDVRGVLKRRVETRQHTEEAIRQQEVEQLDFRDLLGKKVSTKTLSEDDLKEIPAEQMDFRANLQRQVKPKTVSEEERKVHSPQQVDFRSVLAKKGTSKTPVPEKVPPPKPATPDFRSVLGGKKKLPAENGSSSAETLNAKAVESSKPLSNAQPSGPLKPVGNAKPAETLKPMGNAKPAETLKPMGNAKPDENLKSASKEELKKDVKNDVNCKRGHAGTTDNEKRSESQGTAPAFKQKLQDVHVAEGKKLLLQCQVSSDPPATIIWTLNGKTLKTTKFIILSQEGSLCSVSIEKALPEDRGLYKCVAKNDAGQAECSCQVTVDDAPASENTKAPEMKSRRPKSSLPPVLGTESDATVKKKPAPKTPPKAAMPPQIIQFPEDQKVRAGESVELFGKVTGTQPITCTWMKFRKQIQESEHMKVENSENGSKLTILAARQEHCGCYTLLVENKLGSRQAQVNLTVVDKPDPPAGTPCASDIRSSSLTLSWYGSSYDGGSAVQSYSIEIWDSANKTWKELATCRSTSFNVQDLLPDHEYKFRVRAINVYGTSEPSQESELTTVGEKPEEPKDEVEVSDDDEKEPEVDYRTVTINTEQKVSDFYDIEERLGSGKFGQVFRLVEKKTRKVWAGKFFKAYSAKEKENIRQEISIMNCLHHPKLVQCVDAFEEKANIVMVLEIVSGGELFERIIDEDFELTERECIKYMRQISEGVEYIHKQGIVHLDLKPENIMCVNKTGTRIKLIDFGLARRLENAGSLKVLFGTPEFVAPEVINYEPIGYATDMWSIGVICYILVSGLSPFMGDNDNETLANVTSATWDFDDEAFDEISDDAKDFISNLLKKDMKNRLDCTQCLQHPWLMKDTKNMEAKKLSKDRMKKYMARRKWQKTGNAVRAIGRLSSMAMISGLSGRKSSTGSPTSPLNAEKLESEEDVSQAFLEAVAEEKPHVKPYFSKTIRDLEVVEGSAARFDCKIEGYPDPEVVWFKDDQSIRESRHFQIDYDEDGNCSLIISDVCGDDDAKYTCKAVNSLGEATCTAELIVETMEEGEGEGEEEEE

[5] = biological target: Phosphorylase b kinase gamma catalytic chain, skeletal muscle/heart isoform (Homo sapiens) (UniProt Q16816); assay: Inhibition of PHKG1 at 1 uM
Phosphorylase b kinase gamma catalytic chain, skeletal muscle/heart isoform (Homo sapiens), sequence (Q16816 whole entry, looked up, canonical isoform): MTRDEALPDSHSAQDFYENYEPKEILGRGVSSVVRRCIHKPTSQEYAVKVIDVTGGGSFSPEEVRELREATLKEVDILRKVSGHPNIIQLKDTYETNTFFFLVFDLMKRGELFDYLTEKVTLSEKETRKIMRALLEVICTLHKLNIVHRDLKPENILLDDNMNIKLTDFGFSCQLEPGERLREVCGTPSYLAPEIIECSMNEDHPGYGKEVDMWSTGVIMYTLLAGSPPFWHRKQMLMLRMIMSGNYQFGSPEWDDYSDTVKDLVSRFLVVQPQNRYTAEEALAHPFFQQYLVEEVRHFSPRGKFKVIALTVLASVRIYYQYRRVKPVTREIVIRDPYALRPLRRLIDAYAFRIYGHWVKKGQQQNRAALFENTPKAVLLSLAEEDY

[6] = biological target: T2, Rhodopsin kinase GRK1 (Homo sapiens) (UniProt Q15835); assay: Inhibition of GRK1 at 1 uM
T2 sequence (whole entry): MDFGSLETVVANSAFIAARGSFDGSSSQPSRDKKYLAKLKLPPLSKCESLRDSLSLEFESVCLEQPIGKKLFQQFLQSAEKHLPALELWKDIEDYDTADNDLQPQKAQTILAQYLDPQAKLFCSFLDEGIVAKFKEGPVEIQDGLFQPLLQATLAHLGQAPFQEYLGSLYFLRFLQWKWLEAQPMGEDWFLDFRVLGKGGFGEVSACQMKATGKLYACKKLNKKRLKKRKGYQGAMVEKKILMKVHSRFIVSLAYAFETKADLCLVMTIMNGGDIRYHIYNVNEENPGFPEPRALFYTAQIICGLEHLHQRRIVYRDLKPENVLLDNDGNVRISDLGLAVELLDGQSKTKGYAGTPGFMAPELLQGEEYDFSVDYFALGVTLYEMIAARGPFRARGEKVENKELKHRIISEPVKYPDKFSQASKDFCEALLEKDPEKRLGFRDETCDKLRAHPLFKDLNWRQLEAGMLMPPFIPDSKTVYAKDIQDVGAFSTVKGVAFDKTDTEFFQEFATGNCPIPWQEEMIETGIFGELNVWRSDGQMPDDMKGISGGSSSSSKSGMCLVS

[7] = biological target: T3, Serine/threonine-protein kinase ULK3 (Homo sapiens) (UniProt Q6PHR2); assay: Inhibition of ULK3 at 1 uM
T3 sequence (whole entry): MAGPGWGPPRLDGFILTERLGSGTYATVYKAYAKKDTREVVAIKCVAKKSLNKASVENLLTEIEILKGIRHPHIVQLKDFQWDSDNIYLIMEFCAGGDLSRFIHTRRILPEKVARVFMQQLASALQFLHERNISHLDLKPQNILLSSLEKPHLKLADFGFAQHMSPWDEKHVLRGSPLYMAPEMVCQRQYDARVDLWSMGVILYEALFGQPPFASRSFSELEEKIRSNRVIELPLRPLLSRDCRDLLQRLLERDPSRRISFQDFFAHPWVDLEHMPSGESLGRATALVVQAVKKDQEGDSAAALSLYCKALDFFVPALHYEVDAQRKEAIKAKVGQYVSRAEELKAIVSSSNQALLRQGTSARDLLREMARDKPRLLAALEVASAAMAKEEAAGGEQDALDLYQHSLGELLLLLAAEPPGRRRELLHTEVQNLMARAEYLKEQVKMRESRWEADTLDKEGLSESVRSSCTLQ

[8] = biological target: Ribosomal protein S6 kinase alpha-1 (Homo sapiens) (UniProt Q15418); assay: Inhibition of RPS6KA1 N-terminal domain1 at 1 uM
Ribosomal protein S6 kinase alpha-1 (Homo sapiens), sequence (Q15418 whole entry, the tested form may be a part): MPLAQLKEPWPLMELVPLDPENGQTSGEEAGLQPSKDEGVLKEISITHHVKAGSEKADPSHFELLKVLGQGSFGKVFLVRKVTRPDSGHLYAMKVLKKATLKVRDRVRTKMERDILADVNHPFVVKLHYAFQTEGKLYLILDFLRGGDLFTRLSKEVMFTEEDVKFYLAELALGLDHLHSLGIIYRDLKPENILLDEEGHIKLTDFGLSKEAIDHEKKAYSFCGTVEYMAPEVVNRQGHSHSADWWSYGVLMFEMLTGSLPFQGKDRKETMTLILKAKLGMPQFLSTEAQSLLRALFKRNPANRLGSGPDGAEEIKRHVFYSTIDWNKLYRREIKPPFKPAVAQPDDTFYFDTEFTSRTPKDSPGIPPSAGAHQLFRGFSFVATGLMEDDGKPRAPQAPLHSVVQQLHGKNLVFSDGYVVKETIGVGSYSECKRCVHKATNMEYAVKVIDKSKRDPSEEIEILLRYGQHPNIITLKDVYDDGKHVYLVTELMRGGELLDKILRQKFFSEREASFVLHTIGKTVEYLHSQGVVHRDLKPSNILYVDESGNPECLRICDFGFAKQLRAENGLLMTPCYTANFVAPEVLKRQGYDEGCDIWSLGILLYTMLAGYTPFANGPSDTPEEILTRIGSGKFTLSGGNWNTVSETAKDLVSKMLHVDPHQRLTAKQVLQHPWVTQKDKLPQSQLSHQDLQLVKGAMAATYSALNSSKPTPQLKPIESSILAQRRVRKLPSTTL

[9] = biological target: T4, Dual specificity mitogen-activated protein kinase kinase 3 (Homo sapiens) (UniProt P46734); assay: Inhibition of MEK3 at 1 uM
T4 sequence (whole entry): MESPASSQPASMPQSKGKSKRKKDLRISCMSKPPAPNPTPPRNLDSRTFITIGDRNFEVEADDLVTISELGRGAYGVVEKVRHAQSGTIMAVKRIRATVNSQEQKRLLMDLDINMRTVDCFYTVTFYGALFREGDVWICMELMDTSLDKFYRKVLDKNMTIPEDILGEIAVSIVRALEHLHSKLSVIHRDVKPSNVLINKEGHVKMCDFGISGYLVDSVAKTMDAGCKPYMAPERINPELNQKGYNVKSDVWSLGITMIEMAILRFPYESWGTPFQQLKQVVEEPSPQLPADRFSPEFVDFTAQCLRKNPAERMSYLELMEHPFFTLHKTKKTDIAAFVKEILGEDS

[10] = biological target: Ribosomal protein S6 kinase alpha-1 (Homo sapiens) (UniProt Q15418); assay: Inhibition of RPS6KA1 C-terminal domain2 at 1 uM
[11] = biological target: Epidermal growth factor receptor (Homo sapiens) (UniProt P04626+P00533+Q15303+P21860); assay: Inhibition of EGFR S752-I759del mutant at 1 uM; assay type: protein assay
Outline: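 Single-concentration screen using Ambit Bioscience KINOMEscan technology across a panel of 250–400 kinases. Per-kinase inhibition from this screen was summarized as S(90), the fraction of kinases inhibited by more than 90%.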

Protein kinase C eta type (Homo sapiens), sequence (P24723 whole entry): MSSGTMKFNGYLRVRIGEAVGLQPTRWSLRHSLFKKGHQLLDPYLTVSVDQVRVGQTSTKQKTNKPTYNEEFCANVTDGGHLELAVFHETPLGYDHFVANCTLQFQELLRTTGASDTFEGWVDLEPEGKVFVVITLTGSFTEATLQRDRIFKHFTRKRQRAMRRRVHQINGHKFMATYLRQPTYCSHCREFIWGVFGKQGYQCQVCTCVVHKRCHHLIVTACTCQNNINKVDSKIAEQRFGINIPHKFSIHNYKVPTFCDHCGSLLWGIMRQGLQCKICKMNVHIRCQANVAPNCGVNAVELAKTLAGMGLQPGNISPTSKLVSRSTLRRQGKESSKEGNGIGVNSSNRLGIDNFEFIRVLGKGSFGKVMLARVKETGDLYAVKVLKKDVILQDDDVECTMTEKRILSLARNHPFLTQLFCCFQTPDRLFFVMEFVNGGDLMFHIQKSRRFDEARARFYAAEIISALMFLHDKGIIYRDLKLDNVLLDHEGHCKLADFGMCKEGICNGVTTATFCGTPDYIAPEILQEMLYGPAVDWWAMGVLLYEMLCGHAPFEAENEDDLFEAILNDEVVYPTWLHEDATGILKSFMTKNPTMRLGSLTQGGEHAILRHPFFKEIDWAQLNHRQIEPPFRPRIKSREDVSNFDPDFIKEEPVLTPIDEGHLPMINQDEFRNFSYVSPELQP

Row | Structure (SMILES) | inhibition [1] [%] | inhibition [2] [%] | inhibition [3] [%] | inhibition [4] [%] | inhibition [5] [%] | inhibition [6] [%] | inhibition [7] [%] | inhibition [8] [%] | inhibition [9] [%] | inhibition [10] [%] | inhibition [11] [%]
1 | O=C(O)c1ccc(-c2cnc3c(c2)N(Cc2cc(Cl)ccc2C(F)(F)F)CCN3)cc1 | < 50 | 79.2 |  |  | < 50 |  |  | < 50 |  | < 50 | < 50
2 | O=C(c1ccc(-c2cnc3c(c2)N(Cc2cc(Cl)ccc2C(F)(F)F)CCN3)cc1)N1CCC(N2CCCC2)CC1 | < 50 | < 50 |  |  | < 50 |  |  | < 50 |  | < 50 | < 50
3 | COC1CCN(C(=O)c2ccc(-c3cnc4c(c3)N(Cc3cc(Cl)ccc3C(F)(F)F)CCN4)cc2)CC1 | < 50 | < 50 |  |  | < 50 |  |  | < 50 |  | < 50 | < 50
4 | FC(F)(F)c1ccc(Cl)cc1CN1CCNc2ncc(-c3ccnc(N4CCNCC4)c3)cc21 | < 50 | < 50 | < 50 | < 50 | < 50 | < 50 | < 50 | < 50 | < 50 | < 50 | < 50
5 | CN1CCN(c2ccc(-c3cnc4c(c3)N(Cc3cc(F)ccc3F)CCN4)cn2)CC1 | < 50 | < 50 | < 50 | < 50 | < 50 | < 50 | < 50 | < 50 | < 50 | < 50 | < 50

Results, then the molecule that gave them:

Row | inhibition [1] [%] | inhibition [2] [%] | inhibition [3] [%] | inhibition [4] [%] | inhibition [5] [%] | inhibition [6] [%] | inhibition [7] [%] | inhibition [8] [%] | inhibition [9] [%] | inhibition [10] [%] | inhibition [11] [%] | Structure (SMILES)
6 | < 50 | < 50 | < 50 | < 50 | < 50 | < 50 | < 50 | < 50 | < 50 | < 50 | < 50 | CN1CCN(c2ccc(-c3cnc4c(c3)N(Cc3cc(Cl)ccc3C(F)(F)F)CCN4)cn2)CC1
7 | < 50 | < 50 | < 50 | < 50 | < 50 | < 50 | < 50 | < 50 | < 50 | < 50 | < 50 | CC(=O)N1CCN(c2cc(-c3cnc4c(c3)N(Cc3cc(Cl)ccc3C(F)(F)F)CCN4)ccn2)CC1
8 | < 50 | < 50 | < 50 | < 50 | < 50 | < 50 | < 50 | < 50 | < 50 | < 50 | < 50 | CN1CCN(c2ccc(-c3cnc4c(c3)N(Cc3c(F)ccc(F)c3Cl)CCN4)cn2)CC1
9 | < 50 | < 50 |  |  | < 50 |  |  | < 50 |  | < 50 | < 50 | O=C(c1ccc(-c2cnc3c(c2)N(Cc2cc(Cl)ccc2C(F)(F)F)CCN3)cc1)N1CCCCC1
10 | < 50 | < 50 | < 50 | < 50 | < 50 | < 50 | < 50 | < 50 | < 50 | < 50 | < 50 | CN1CCN(c2ccc(-c3cnc4c(c3)N(Cc3cc(Cl)ccc3Cl)CCN4)cn2)CC1
